Bioassay records as filed in PubChem.
Most compounds without a hit are left out; they make up all but 3.7% or so of the library.
MT stabilize HCS = microtubule stabilizers in HeLa cells; HeLa tubulin immunostaining HCS, 24 h; share of cells brighter than vehicle mean+2SD; % tubulin-high responders, % at 10 µM; 200,000 tested, 0.83% active;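 active = plate Z-score above 3 for both tubulin-high and condensed-nucleus cell shares, with cell loss under 80%, at 10 µM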;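 note: anti alpha tubulin signal scored within the nucleus-defined area of each cell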
ROMK primary = human ROMK K+ channel modulation, primary screen | P48048 | Tet-inducible ROMK, thallium flux fluorescence; actives lie on both sides | B-score at 10 µM | 130,000 tested, 2% active;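 active = signal ratio slope over the read window, or its plate-corrected B-score, at least 3 SD from the plate mean, either direction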;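 note: B-score of the F/F0 ratio slope over 7 to 12 s after thallium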
Redox H2O2 prof = compounds producing H2O2 with reducing agent – biochemical, NIH compound library profiling, artefact control for MLSCN library redox annotation, primary screen | DTT-dependent redox cycling H2O2, phenol red/HRP absorbance; 100% = 100 µM peroxide control, 0% = buffer | activation, % at 10 µM | 200,000 tested, 0.03% active;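 active = activation of at least 50% relative to the plate's high and low controls in the primary single-dose screen; inactive = activation below 50%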;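 note: compound incubated with DTT at 0.8 mM final as the reducing agent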
bCat nuc transl = alters nuclear translocation of beta-catenin in HeLa cells; immunofluorescence imaging; nuclear translocation activity, % at 5 µM; 190,000 tested, 0.3% active; AID 1665;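 active = nuclear translocation activity above 50% at 5 µM, with a well cell count of 50 or more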;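 note: per-cell ratio of nuclear to cytoplasmic median beta-catenin stain intensity; plate controls were DMSO negative control for no effect and GSK-3 inhibitor IX positive control for full effect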
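Signal – beta-catenin immunofluorescence imaging with DAPI · Test system – human HeLa cell line · Dosing – 5 µM primary single dose, 0.1% DMSO, 0.02–20 µM confirmation series · Measure – % activation, nuclear-to-cytoplasmic median beta-catenin signal ratio per cell · Incubation – 24 h compound exposure at 37°C, 5% CO2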
KCC2 mod = modulators of human KCC2 chloride dependent transport; KCC2 cells, thallium flux FluoZin-2 fluorescence; 190,000 tested, 2.2% active; B-score of Tl+ flux slope (higher = more flux/activation; lower = inhibition) at 10 µM; AID 1456; Q9H2X9;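 active = thallium flux slope and its plate-corrected score both differing from the plate sample mean at a set confidence after two filtering rounds, in either direction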;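 note: slope of fluorescence scaled to starting intensity during 10 to 20 s after thallium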
Target sequence (Q9H2X9 whole entry, looked up): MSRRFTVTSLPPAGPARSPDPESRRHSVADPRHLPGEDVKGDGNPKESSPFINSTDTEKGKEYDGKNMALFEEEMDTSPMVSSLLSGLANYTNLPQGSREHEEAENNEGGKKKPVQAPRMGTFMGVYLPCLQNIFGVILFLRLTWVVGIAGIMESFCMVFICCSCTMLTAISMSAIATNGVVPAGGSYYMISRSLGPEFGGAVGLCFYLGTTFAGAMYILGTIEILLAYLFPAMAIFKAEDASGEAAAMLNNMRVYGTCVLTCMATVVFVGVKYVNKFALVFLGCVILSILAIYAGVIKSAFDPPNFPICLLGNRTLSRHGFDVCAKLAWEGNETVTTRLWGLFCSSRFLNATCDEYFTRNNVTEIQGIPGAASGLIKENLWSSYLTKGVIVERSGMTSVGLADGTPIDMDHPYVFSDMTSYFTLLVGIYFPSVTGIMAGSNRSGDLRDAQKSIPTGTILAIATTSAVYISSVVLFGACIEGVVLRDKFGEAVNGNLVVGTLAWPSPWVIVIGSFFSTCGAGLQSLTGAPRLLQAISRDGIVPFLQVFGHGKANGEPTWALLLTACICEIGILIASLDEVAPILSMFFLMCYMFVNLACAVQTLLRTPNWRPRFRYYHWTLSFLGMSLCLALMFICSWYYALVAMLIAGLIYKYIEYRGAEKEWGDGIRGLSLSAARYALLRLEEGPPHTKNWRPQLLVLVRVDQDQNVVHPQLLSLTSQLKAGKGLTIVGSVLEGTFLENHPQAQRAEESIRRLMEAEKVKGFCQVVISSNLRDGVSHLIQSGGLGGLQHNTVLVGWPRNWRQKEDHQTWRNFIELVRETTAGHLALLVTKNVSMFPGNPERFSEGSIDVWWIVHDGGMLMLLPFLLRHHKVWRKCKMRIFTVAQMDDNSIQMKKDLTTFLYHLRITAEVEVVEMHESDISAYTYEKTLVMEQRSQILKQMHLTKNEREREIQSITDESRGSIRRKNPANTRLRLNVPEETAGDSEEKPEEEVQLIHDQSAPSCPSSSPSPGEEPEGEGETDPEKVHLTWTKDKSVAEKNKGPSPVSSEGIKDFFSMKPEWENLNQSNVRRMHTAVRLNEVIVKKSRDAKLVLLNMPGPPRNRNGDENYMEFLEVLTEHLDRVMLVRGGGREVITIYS
DTT redox conf = generates H2O2 by DTT-dependent redox cycling, confirmed in dose response; shares compounds with Redox H2O2 prof; phenol red-HRP absorbance; EC50, µM; 60 tested, 40% active;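 active = EC50 under a set limit for hydrogen peroxide production with the reducing agent DTT present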
An asterisk follows results filed as active; . = no result given; ! = repeats disagree.

SMILES | MT stabilize HCS | ROMK primary | Redox H2O2 prof | bCat nuc transl | KCC2 mod | others
COc1ccc(C2=CC(c3ccc(OC)c(OC)c3)c3c(c4ccccc4oc3=O)O2)cc1OC (stereo not drawn) | . | . | . | 100* | 0.3
O=C(CNC(=O)OCc1ccccc1)Nc1ccc(Br)cc1C(=O)c1ccccc1Cl | 6 | . | 0 | 0 | -2.1
O=C(COc1ccccc1)N1CCN(C2CCCC2)CC1 | 3 | . | 0 | -1 | 0.22
O=C1NC(=O)C(CCc2ccncc2)(CCc2ccccn2)C(=O)N1c1ccc(Br)cc1 (stereo not drawn) | 17* | -0.19 | 0 | 1 | 0.24
CCN(CC)S(=O)(=O)c1cccc(N=Nc2c(O)n(CC)c(=S)n(CC)c2=O)c1 | . | . | . | -2 | -0.03
CC(C)CN1CCN(Cc2ccc(C(F)(F)F)cc2)CC1CCO (stereo not drawn) | . | . | . | 2 | -0.53
CN[C@H]1C[C@H]2O[C@@](C)([C@H]1OC)n1c3ccccc3c3c4c(c5c6ccccc6n2c5c31)C(=O)NC4 | 12 | 21* | 1 | . | -2.4
CSc1nnc([C@@H](N)Cc2ccccc2)o1 | 1 | . | 3 | -4 | 0.42
CN1/C(=C\C=C2C(=O)NC(=S)NC2=O)C(C)(C)c2ccccc21 | 5 | -3.6* | -1 | 0 | -4.6*
O=C(c1ccc2c(c1)OCO2)N1CCC2(CC1)OCCO2 | 2 | . | -1 | 5 | 1.5
O=C1NC(=S)NC(=O)C1=Cc1cccc2cc3ccccc3cc12 | . | . | . | 58* | 0.033
CCCNC(=O)N1CCC2(CC1)OCCO2 | 3 | 0.89 | 2 | 5 | 0.97
CC1=CC(=C2C(=O)NC(=S)NC2=O)C=C(C(F)(F)F)N1Cc1ccccc1 | 15* | 0.32 | -2 | 24 | 0.86
O=C(c1ccc2c(c1)ncn2-c1ccc(F)cc1F)N1CCC2(CC1)OCCO2 | 21* | 1 | -1 | 0 | 0.43
OCCN1C2CCC1CC(O)(c1ccc(F)cc1)C2 (stereo not drawn) | 2 | -0.74 | 0 | . | -0.0032
COc1ccc(-n2c(C)nc3cc(C(=O)N4CCC5(CC4)OCCO5)ccc32)cc1 | 24* | -0.57 | 1 | 0 | -0.61
CC(C)CCCn1c(O)c(/C=C2/C=CC=N2)c(=O)[nH]c1=O | 31* | . | 0 | 16 | 0.21
COc1cc(C[C@@H](C)N)c(OC)cc1I | . | . | . | -1 | -0.067
Cn1cccc1/C=C1\C(=O)NC(=O)N(Cc2ccccc2)C1=O | . | . | . | 74* | .
CCCCn1c(NS(=O)(=O)c2ccccc2)c(C(=O)OCC)c2nc3ccccc3nc21 | 4 | -2.6 | 167* | 2 | -2.1 | DTT redox conf=>50
CC[N+](C)(CC)CCCCOc1ccc2c(c1)C(=O)c1cc(OCCCC[N+](C)(CC)CC)ccc1-2 | . | 0.32 | . | -1 | 0
CCOC(=O)C1CCN(C=C2C(=O)N(C)C(=S)N(C)C2=O)CC1 | 2 | -0.65 | 0 | . | -0.53
CN(C(=O)CNC(=O)OCc1ccccc1)c1ccc(Br)cc1C(=O)c1ccccc1Cl | 6 | 0.0078 | 1 | 67* | -1
Cn1cccc1/C=C1/C(=O)NC(=S)N(Cc2ccc(F)cc2)C1=O | . | -0.21 | . | 54* | 0.84
Cc1[nH]c2ccccc2c1C(=O)C(=O)N1CCC2(CC1)OCCO2 | 3 | 0.68 | 0 | -1 | 1.9
SMILES | MT stabilize HCS | ROMK primary | Redox H2O2 prof | bCat nuc transl | KCC2 mod | others
COc1cccc(NP(=O)(Oc2ccccc2)Oc2ccccc2)c1 | 18* | . | 0 | 0 | 0.61
CCc1c(C)nc(N)nc1N1N=C1SCCOc1ccccc1 | 3 | 0.69 | -1 | -1 | -0.52
O=C1NC(=O)N(Cc2ccc(F)cc2)C(=O)/C1=C\C=C\c1ccco1 | . | -1.2 | . | 34 | 2
CC(NC(=O)Cc1cccc2ccccc12)C(=O)N1CCC(=O)CC1 (stereo not drawn) | 1 | -0.69 | 0 | 0 | 0.91
S=C1CN=C(c2ccccc2Cl)c2cc(Cl)ccc2N1 | 3 | -0.033 | 1 | -8 | 5.8*
Cc1nc2cc(C(=O)N3CCC4(CC3)OCCO4)ccc2n1-c1ccc(Br)cc1 | 4 | -2.4* | -1 | 1 | .
Cn1cccc1/C=C1/C(=O)NC(=O)N(Cc2ccc(F)cc2)C1=O | . | -0.35 | . | 4 | 1.2
COc1ccc(C2C(C#N)=C(N)Oc3c2c(=O)oc2ccccc32)cc1Cn1cc([N+](=O)[O-])cn1 (stereo not drawn) | 2 | 0.64 | -4 | 0 | 0.036
CC1=CC(=C2C(=O)NC(=S)NC2=O)C=C(C(F)(F)F)N1CCc1ccccc1 | 25* | -0.39 | 2 | 3 | 1.9
O=C1NC(=O)C(=Cc2ccccc2Oc2ccc(F)cc2)C(=O)N1 | 2 | 3.3* | 0 | 0 | -1.1
CC/C(=C\C=C\[C@@H]1C=C[C@@H]2CCC[C@H]2[C@@H]1C(=O)c1ccc[nH]1)[C@@H]1O[C@@H]([C@@H](C)C(=O)O)CC[C@@H]1C | 3 | . | 1 | 6 | 3.4*
Cc1cc2c(C(C)C)c(O)c(O)c(C=O)c2c(O)c1-c1c(C)cc2c(C(C)C)c(O)c(O)c(C=O)c2c1O | 9 | . | 0 | . | -7.2*!
O=C(c1cc(S(=O)(=O)N2CCC3(CC2)OCCO3)ccc1F)N1CCC2(CC1)OCCO2 | 1 | -0.6 | 0 | -2 | 1.1
Cn1cccc1/C=C1/C(=O)NC(=O)N(Cc2ccccc2)C1=O | 6 | -1.4 | 1 | 64* | 0.78
Cc1ccc(C(=O)c2cc(Br)ccc2N)cc1 | 1 | . | -1 | -2 | .
CCOc1ccc(N2C(=O)NC(=O)/C(=C/c3cnc(SC)nc3)C2=O)cc1 | 5 | 0.22 | -2 | 1 | -0.074
CCCCC(=O)N/N=C/c1c(O)n(-c2cccc3ccccc23)c(=O)[nH]c1=O | . | . | . | 0 | -0.0082
Cc1ccc(N2C(=O)NC(=O)C(CCc3ccccn3)(Cc3cccc(Cl)c3Cl)C2=O)cc1 (stereo not drawn) | 4 | . | 0 | -1 | -1.1
